From PubChem BioAssay
Active and inactive are the calls of the source.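 Rule for the calls, unless noted: active = viability at or below 30% in both replicate assays; inconclusive = viability at or below 30% in just one of the two assays; inactive = the rest.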

Legend:
[1] = SK-BR-3 cell growth inhibitors, pilot screen, 24 h, human (AID 572;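 active = viability at or below 10% of carrier control in both of two separate runs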;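 note: compound exposure lasted between 18 and 24 h rather than exactly 24 h; 100% = carrier-treated control wells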); settings: SK-BR-3 viability, CellTiter-Glo luminescence, at 10 µM, stronger effect = lower value
[2] = HUVEC growth inhibition – cell-based, human, primary screen (AID 575); settings: HUVEC proliferation, CellTiter-Glo luminescence, 72 h; at 10 µM; stronger effect = lower value;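 note: 100% = median of untreated cell wells with 0.1% DMSO on each plate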
How it was run: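 Assay system: Primary human umbilical vein endothelial cells | Quantity: 1250 cells per well | Medium: Supplemented EBM, 2% fetal bovine serum | Detection: CellTiter-Glo luminescence measuring cellular ATP | Read-out: % viability vs DMSO wells | Plate: Collagen-coated 384-well format | Times: 72 h exposure, 37 °C, 5% CO2, 30 min RT equilibration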

[3] = reversal of MRP1-mediated doxorubicin resistance, pilot screen, H69AR cells, doxorubicin co-treatment (AID 601;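 active = viability loss from added drug above about 55%, and viability with drug at most 40%, in both replicates, limit read from the data, passing the limit was not always enough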); settings: CellTiter-Glo, 72 h, at 10 µM; for differential viability (reversal): stronger effect = higher value
[4] = 384-well plate pilot, post-Golgi transport modulator project, inhibition of yeast transport mutant growth (AID 636; in the data active = inhibition above about 31%); settings: absorbance 615 nm, about 18 h, stronger effect = higher value
[5] = growth suppression of yeast trafficking mutant, preliminary HTS, modulators of trafficking downstream of Golgi apparatus project, 1536-format plate, OD 615 nm (AID 637; in the data active = inhibition above about 30%); settings: yeast transport mutant growth, absorbance 615 nm, 18 h; stronger effect = higher value
[6] = H69AR cells + 2 uM doxorubicin, measured here: viability with 2 uM doxorubicin, stronger effect = lower value
[7] = H69AR cells, compound alone cytotoxicity

Compound | viability [1] | viability [2] | differential viability (reversal) ([3]; H69AR cells + 2 uM doxorubicin) | viability [3, 6] [%] | viability [3, 7] [%] | inhibition [4] | inhibition [5]
COc1cc2c(cc1NC(=O)CSc1nnc(Cc3cccs3)n1C)oc1ccccc12 | 74% (inactive) | 54.4% (inactive) | -12.1% (inactive) | 59.9 | 47.8 | 11.5% (inactive) | 4.36% (inactive)
CCN(CC)c1ccc2c(c1)CCCN2 | 86.5% (inactive) | 95.9% (inactive) | -13.2% (inactive) | 56.6 | 43.4 | -4.21% (inactive) | 1.64% (inactive)
C=C1[C@@H](C)C2[C@H](Cc3ccccc3)NC(=O)[C@]23OC(=O)CC[C@H](O)CCC[C@H](C)C/C=C/[C@H]3[C@@H]1O (some centres undefined) | 95% (inactive) | 13.1% (active) | -16.3% (inactive) | 48.2 | 31.9 | -0.26% (inactive) | 0.67% (inactive)
CCCc1[nH]nc2c1C(c1cn[nH]c1-c1ccc(F)cc1)C(C#N)=C(N)O2 (centres undefined) | 98.5% (inactive) | 48.3% (inactive) | -8.32% (inactive) | 53.7 | 45.4 | -2.21% (inactive) | 2.95% (inactive)
O=C(/C=C/c1ccccc1)c1ccccc1 | 107% (inactive) | 50.2% (inactive) | -2.5% (inactive) | 4.56 | 2.06 | 1.95% (inactive) | 0.67% (inactive)
N#Cc1c(N2CCCC2)nc(N)c2c(N)nc(N3CCCC3)cc12 | 82% (inactive) | 68.2% (inactive) | -29% (inactive) | 75.2 | 46.3 | -0.13% (inactive) | -2.3% (inactive)
O=C(CC(SCCO)c1ccc2c(c1)OCO2)c1ccco1 (centres undefined) | 77.5% (inactive) | 95% (inactive) | -17.8% (inactive) | 59.3 | 41.5 | -7.57% (inactive) | -3.65% (inactive)
CCCCC(=O)O[C@H]1CC[C@H]2[C@@H]3CCc4cc(O)ccc4[C@H]3CC[C@]12C | 82% (inactive) | 1.94% (active) | 13.5% (inactive) | 6.17 | 19.7 | 4.81% (inactive) | 8.33% (inactive)
COc1ccc(-c2ccc(-c3noc(-c4ccccc4OC)n3)c(OC)n2)cc1 | 62% (inactive) | 63.9% (inactive) | -2.01% (inactive) | 64.9 | 62.9 | -4.59% (inactive) | 18.9% (inactive)
CC(=O)[C@H]1CC[C@H]2[C@@H]3CCC4=CC(=O)CC[C@]4(C)[C@H]3CC[C@]12C | 93% (inactive) | 49.4% (inactive) | -3.29% (inactive) | 50.5 | 47.2 | 5.06% (inactive) | -1% (inactive)
CCOC(=O)N1CCN(CC(=O)Nc2cc(C)nn2-c2nc3ccccc3s2)CC1 | 74% (inactive) | 57% (inactive) | -1.56% (inactive) | 39.2 | 37.7 | -0.39% (inactive) | 2.46% (inactive)
Cc1[nH]nc2c1C1(C(=O)N(Cc3ccc(Cl)cc3)c3ccccc31)C(C#N)=C(N)O2 (centres undefined) | 94% (inactive) | 90% (inactive) | -39.8% (inactive) | 92 | 52.2 | -4.32% (inactive) | 0.18% (inactive)
COC(=O)C1=C(C)NC(C)=C(C(=O)OC)C1c1ccccc1[N+](=O)[O-] | 91% (inactive) | 46.7% (inactive) | 11.9% (inactive) | 2.41 | 14.3 | 1.04% (inactive) | -2.67% (inactive)
N#C/C(=C\c1ccc(O)c(O)c1)C(=O)NCCCc1ccccc1 | 88% (inactive) | 43.4% (inactive) | -33.4% (inactive) | 78 | 44.6 | 1.04% (inactive) | 5.5% (inactive)
Cc1cccc(OCC(=O)Nc2cc(C)ccc2O)c1 | 105% (inactive) | 75.3% (inactive) | -14% (inactive) | 51.4 | 37.4 | -6.16% (inactive) | 0.18% (inactive)
OCCN1CCN(CCCN2c3ccccc3Sc3ccc(Cl)cc32)CC1 | 53% (inactive) | 1.56% (active) | -3.86% (inactive) | 5.27 | 1.41 | -3.38% (inactive) | 47.3% (active)
N=c1c(C(=O)NCc2ccccc2)cc2c(=O)n3ccccc3nc2n1Cc1ccco1 | 93% (inactive) | 79.2% (inactive) | -13.5% (inactive) | 65.5 | 52.1 | -4.25% (inactive) | 0.32% (inactive)
CC(=O)[C@@]1(O)CC[C@H]2[C@@H]3C[C@H](C)C4=CC(=O)CC[C@]4(C)[C@H]3CC[C@@]21C | 106% (inactive) | 73.9% (inactive) | -15.6% (inactive) | 18 | 2.32 | -1.43% (inactive) | -2.67% (inactive)
CCCCCC(=O)O[C@]1(C(C)=O)CC[C@H]2[C@@H]3CCC4=CC(=O)CC[C@]4(C)[C@H]3CC[C@@]21C | 93% (inactive) | 4.16% (active) | 20.6% (inactive) | 2.59 | 23.1 | 5.84% (inactive) | -2% (inactive)
CC(=O)O[C@]1(C(C)=O)CC[C@H]2[C@@H]3C=C(Cl)C4=CC(=O)CC[C@]4(C)[C@H]3CC[C@@]21C | 104% (inactive) | 93.2% (inactive) | -23.2% (inactive) | 54.4 | 31.2 | -1.3% (inactive) | -2.5% (inactive)

Compound | viability [1] | viability [2] | differential viability (reversal) ([3]; H69AR cells + 2 uM doxorubicin) | viability [3, 6] [%] | viability [3, 7] [%] | inhibition [4] | inhibition [5]
O=C(Cn1c(=O)oc2ccccc21)Nc1ccc(S(=O)(=O)N2CCCCC2)cc1 | 106% (inactive) | 89.2% (inactive) | 5.17% (inactive) | 59.9 | 65.1 | 1.92% (inactive) | -2.58% (inactive)
CSc1ccc(-c2cc(=O)c3ccccc3o2)cc1 | 110% (inactive) | 48.1% (inactive) | -16.6% (inactive) | 73.6 | 56.9 | -4.13% (inactive) | -4.55% (inactive)
COc1cc(/C=C/C(=O)CC(=O)/C=C/c2ccc(O)c(OC)c2)ccc1O | 116% (inactive) | 56.8% (inactive) | 1.03% (inactive) | 2.06 | 3.09 | -2.34% (inactive) | 3.5% (inactive)
O=C(Nc1ccccc1-c1nc2ccccc2o1)c1ccc2c(c1)OCCO2 | 112% (inactive) | 66.7% (inactive) | -12.7% (inactive) | 48.4 | 35.7 | -3.64% (inactive) | -4.44% (inactive)
Cc1ccc(Cn2c(=N)c(C(=O)NCc3ccco3)cc3c(=O)n4ccccc4nc32)cc1 | 78% (inactive) | 96.1% (inactive) | -0.275% (inactive) | 47.4 | 47.1 | -5.81% (inactive) | -4.36% (inactive)
CCOC(=O)c1[nH]c2ccc(Br)cc2c1NC(=O)CCN1CCC(C(=O)OCC)CC1 | 115% (inactive) | 77.3% (inactive) | 12% (inactive) | 33.2 | 45.2 | -2.53% (inactive) | 1.27% (inactive)
COc1cc([C@@H]2c3cc4c(cc3[C@H](O)[C@H]3COC(=O)[C@H]23)OCO4)cc(OC)c1OC | 101% (inactive) | 33.9% (inactive) | -32.5% (inactive) | 63.7 | 31.2 | -2.99% (inactive) | -5.67% (inactive)
Oc1c(I)cc(Cl)c2cccnc12 | 84% (inactive) | 8.13% (active) | -10.4% (inactive) | 46.2 | 35.8 | 4.55% (inactive) | 8.83% (inactive)
CC(C)(C)c1ccc(C(O)CCCN2CCC(C(O)(c3ccccc3)c3ccccc3)CC2)cc1 (centres undefined) | 91% (inactive) | 1.7% (active) | 0.38% (inactive) | 1.16 | 1.54 | -1.95% (inactive) | -1% (inactive)
C=CCOc1ccc(CN(C)CC(=O)N(CC(C)C)c2c(N)n(CC(C)C)c(=O)[nH]c2=O)cc1 | 99% (inactive) | 99.6% (inactive) |  |  |  | -6.16% (inactive) | 2% (inactive)
CCOC(=O)N1CCC(=C2c3ccc(Cl)cc3CCc3cccnc32)CC1 | 116% (inactive) | 52.7% (inactive) |  |  |  | 1.95% (inactive) | 12.2% (inactive)
O=C(Nc1ccc2[nH]c3c(c2c1)CCCC3)c1ccco1 | 82% (inactive) | 73.1% (inactive) | -3.58% (inactive) | 66.7 | 63.1 | -8.67% (inactive) | -2.73% (inactive)
Cc1cc(C(=O)COc2cccc3cccnc23)c(C)n1C | 95% (inactive) | 80.9% (inactive) | -11.7% (inactive) | 70.8 | 59.1 | -2.67% (inactive) | -3.64% (inactive)
C=CCSc1nnc2n(CCc3ccccc3)c(=O)c3c4c(sc3n12)COC(C)(C)C4 | 124% (inactive) | 72.5% (inactive) | 33.1% (inactive) | 13.8 | 47 | -4.38% (inactive) | 1.13% (inactive)
CC1Cc2ccccc2N1CC(=O)NC(=O)NCc1ccco1 (centres undefined) | 85% (inactive) | 89.6% (inactive) | -30.2% (inactive) | 70.1 | 39.9 | -0.27% (inactive) | 2.36% (inactive)
CC(C)(C)OC(=O)N1CC=C2C(C#N)=C(N)C(C#N)(C#N)C(c3cccs3)C2C1 (centres undefined) | 65% (inactive) | 53.9% (inactive) | -5.04% (inactive) | 57.8 | 52.8 | -1.92% (inactive) | -0.16% (inactive)
COc1ccccc1C(=O)NCC(c1cccnc1)N(C)C (centres undefined) | 108% (inactive) | 96% (inactive) |  |  |  | -7.12% (inactive) | -1.27% (inactive)
COC1=CC(=O)CC(C)C12Oc1c(Cl)c(OC)cc(OC)c1C2=O (centres undefined) | 100% (inactive) | 62.8% (inactive) | -31.8% (inactive) | 50 | 18.1 | -2.99% (inactive) | -5.67% (inactive)
COC(=O)c1ccc(CSc2ncnc3c2nnn3-c2ccc(OC)cc2)o1 | 87.5% (inactive) | 88% (inactive) | -10.7% (inactive) | 71.6 | 60.9 | -1.97% (inactive) | 6.07% (inactive)
